Results taken from ChEMBL document CHEMBL4011626, “Structure-Based Optimization of Pyridoxal 5'-Phosphate-Dependent Transaminase Enzyme (BioA) Inhibitors that Target Biotin Biosynthesis in Mycobacterium tuberculosis” (J Med Chem, 2017).

Test system: Mycobacterium tuberculosis
Experiment: Inhibition of Bio-A overexpressed in Mycobacterium tuberculosis in presence of anhydrotetracycline after 9 days
How it was run: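 BioA-overexpressing or BioA-underexpressing Mtb strains were pregrown in Sauton's with 1 μM biotin, washed twice, and seeded at OD580 0.03 in biotin-free medium with 200 ng/mL anhydrotetracycline to set BioA expression. Compounds were tested at 0.2–50 μM final at 37 °C. OD580 was read after 9 days. MIC is the concentration giving 50% inhibition. Triplicate, two biological replicates.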

Question: With `C/C(=N\O)c1ccc(N2CCN(C(=O)c3cccc(Cl)c3)CC2)cc1` as the compound, how does the MIC50 read?
Answer: > 50 µM

Question: Which MIC50 does the source give for `O=C1CCc2cc(N3CCN(C(=O)c4ccc5c(c4)OCO5)CC3)ccc21` here?
Answer: 2.8 µM

Question: With `CC(=O)c1ccc(N2CCC(C(=O)c3ccc4c(c3)OCO4)CC2)cc1` as the compound, how does the MIC50 read?
Answer: > 50 µM

Question: For `O=C1CCc2cc(N3CCN(C(=O)c4cccc(Cl)c4)CC3)ccc21`, which MIC50 is on record?
Answer: 8.1 µM

Question: For `O=C(c1cccc(Cl)c1)N1CCN(c2ccc([N+](=O)[O-])cc2)CC1`, which MIC50 is on record?
Answer: 20.9 µM

Question: With `Cn1nnnc1-c1ccc(N2CCN(C(=O)c3cccc(Cl)c3)CC2)cc1` as the compound, how does the MIC50 read?
Answer: > 50 µM

Question: Which MIC50 does the source give for `CC(=O)c1ccc(N2CCC(C(=O)c3cccc(Cl)c3)CC2)cc1` here?
Answer: 9.2 µM

Question: With `CC(=O)c1ccc(N2CCN(C(=O)c3cscn3)CC2)cc1` as the compound, how does the MIC50 read?
Answer: > 50 µM

Question: For `O=C1OCc2cc(N3CCN(C(=O)c4cccc(Cl)c4)CC3)ccc21`, which MIC50 is on record?
Answer: > 50 µM

Question: Which MIC50 does the source give for `O=C(c1cccc(Cl)c1)N1CCN(c2ccc3c(c2)COC3)CC1` here?
Answer: > 50 µM

Question: For `Cc1noc(-c2ccc(N3CCN(C(=O)c4cccc(Cl)c4)CC3)cc2)n1`, which MIC50 is on record?
Answer: > 50 µM

Question: For `COC(=O)c1ccc(N2CCN(C(=O)c3cccc(Cl)c3)CC2)cc1`, which MIC50 is on record?
Answer: > 50 µM

Question: For `CC(=O)c1ccc(N2CCN(C(=O)c3cncc(Cl)c3)CC2)cc1`, which MIC50 is on record?
Answer: > 50 µM

Question: With `COc1ccc(-c2ccc(N3CCN(C(=O)c4cccc(Cl)c4)CC3)cc2)nc1` as the compound, how does the MIC50 read?
Answer: > 50 µM

Question: Which MIC50 does the source give for `CC(=O)c1ccc(-c2cn(Cc3cccc(Cl)c3)nn2)cc1` here?
Answer: > 50 µM

Question: For `O=C(c1cccc(Cl)c1)N1CCN(c2ccc(-c3ccccn3)cc2)CC1`, which MIC50 is on record?
Answer: > 50 µM

Question: For `CC(=O)c1ccc(N2CCN(C(=O)c3ccc(Cl)c(Cl)c3)CC2)cc1`, which MIC50 is on record?
Answer: 17.7 µM

Question: For `O=C(c1cccc(Cl)c1)N1CCN(c2ccc(-c3ccno3)cc2)CC1`, which MIC50 is on record?
Answer: 38.9 µM

Question: Which MIC50 does the source give for `CCCC(=O)N1CCN(c2ccc(C(C)=O)cc2)CC1` here?
Answer: > 50 µM

Question: Which MIC50 does the source give for `CN1Cc2cc(N3CCN(C(=O)c4cccc(Cl)c4)CC3)ccc2C1=O` here?
Answer: > 50 µM

Question: Which MIC50 does the source give for `CC(=O)c1ccc(N2CCN(C(=O)CC(C)C)CC2)cc1` here?
Answer: > 50 µM

Question: With `N#Cc1ccc(N2CCN(C(=O)c3cccc(Cl)c3)CC2)cc1` as the compound, how does the MIC50 read?
Answer: 45.9 µM

Question: Which MIC50 does the source give for `CC(=O)c1ccc(N2CCN(C(=O)c3ccc4c(c3)OCCO4)CC2)cc1` here?
Answer: > 50 µM

Question: With `CC(=O)c1cccc(N2CCN(C(=O)c3cccc(Cl)c3)CC2)c1` as the compound, how does the MIC50 read?
Answer: > 50 µM

Question: For `CC(=O)c1ccc(N2CCN(C(=O)c3cc(Cl)cc(Cl)c3)CC2)cc1`, which MIC50 is on record?
Answer: > 50 µM

Question: Which MIC50 does the source give for `CC(=O)c1ccc(N2CCN(C(=O)c3cccc(Cl)c3)CC2)cc1` here?
Answer: 7.5 µM

Question: For `CC(=O)c1ccc(N2CCN(C(=O)c3cccnc3)CC2)cc1`, which MIC50 is on record?
Answer: > 50 µM

Question: With `CC(=O)c1ccc(N2CCN(C(=O)c3cnn(C)c3)CC2)cc1` as the compound, how does the MIC50 read?
Answer: > 50 µM

Question: With `CCC(=O)N1CCN(c2ccc(C(C)=O)cc2)CC1` as the compound, how does the MIC50 read?
Answer: > 50 µM

Question: With `CC(=O)c1ccc(N2CCN(C(=O)c3ccc4c(c3)OCO4)CC2)cc1` as the compound, how does the MIC50 read?
Answer: 31.1 µM

Question: And the MIC90?
Answer: > 50 µM

Question: With `CCCCCC(=O)N1CCN(c2ccc(C(C)=O)cc2)CC1` as the compound, how does the MIC50 read?
Answer: 47.6 µM

Question: For `CC(=O)c1ccc(N2CCN(C(=O)c3ccc4c(c3)OCCCO4)CC2)cc1`, which MIC50 is on record?
Answer: > 50 µM

Question: With `CC(=O)c1ccc(-c2cn(Cc3cccc(Cl)c3)nn2)s1` as the compound, how does the MIC50 read?
Answer: > 50 µM

Question: For `COc1cc(Cl)cc(C(=O)N2CCN(c3ccc(C(C)=O)cc3)CC2)c1`, which MIC50 is on record?
Answer: > 50 µM

Question: Which MIC50 does the source give for `CC(=O)c1ccc(N2CCN(C(=O)c3cccc(Cl)c3)CC2)s1` here?
Answer: 7.6 µM

Test system: not listed separately
Experiment: Binding affinity to N-terminally His-tagged Mycobacterium tuberculosis BioA overexpressed in Escherichia coli by ITC method
How it was run: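 BioA loaded with PLP by adding 1 mM PLP after size exclusion, then buffer-exchanged into 25 mM HEPES pH 7.5, 50 mM NaCl. Titrated at 25 °C: 10 μM BioA, ligand 100 μM with DMSO matched, 2 μL injections 150 s apart, 750 rpm. First injection discarded; dilution heats corrected; curve fit gives KA, KD = 1/KA. Triplicate, mean ± standard error.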

Question: Which Kd does the source give for `O=C1CCc2cc(N3CCN(C(=O)c4ccc5c(c4)OCO5)CC3)ccc21` here?
Answer: 74 nM

Question: Which Kd does the source give for `O=C1CCc2cc(N3CCN(C(=O)c4cccc(Cl)c4)CC3)ccc21` here?
Answer: 132 nM

Question: Which Kd does the source give for `O=C1OCc2cc(N3CCN(C(=O)c4cccc(Cl)c4)CC3)ccc21` here?
Answer: 685 nM

Question: Which Kd does the source give for `CN1Cc2cc(N3CCN(C(=O)c4cccc(Cl)c4)CC3)ccc2C1=O` here?
Answer: 866 nM

Question: Which Kd does the source give for `CC(=O)c1ccc(N2CCN(C(=O)c3cccc(Cl)c3)CC2)cc1` here?
Answer: 157 nM

Question: With `CC(=O)c1ccc(N2CCN(C(=O)c3ccc4c(c3)OCO4)CC2)cc1` as the compound, how does the Kd read?
Answer: 108 nM

Question: Which Kd does the source give for `CC(=O)c1ccc(N2CCN(C(=O)c3cccc(Cl)c3)CC2)s1` here?
Answer: 322 nM
